Results from ChEMBL document CHEMBL1148313, “A new class of nonpeptide bradykinin B(2) receptor ligand, incorporating a 4-aminoquinoline framework. Identification of a key pharmacophore to determine species difference and agonist/antagonist profile” (J Med Chem, 2004).

Experiments:
Cavia porcellus [1] = assay: In vivo functional antagonistic activity in inhibiting BK (5 ug/kg, i.v.) induced bronchoconstriction in guinea pigs by 10 ug/kg iv administration
In short: (§1)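 Male Hartley guinea pigs (470–750 g), fasted overnight, pentobarbital 30 mg/kg i.p., ventilated 10 mL/kg at 60 breaths/min, alcuronium 0.5 mg/kg i.v., propranolol 10 mg/kg s.c. BK in saline/0.1% BSA i.v.; compound in 5% citric acid i.v. 25 min after first BK, BK repeated 5 min later. Peak insufflation pressure rise (Konzett–Rössler); % inhibition versus vehicle, n = 3–4.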

B2 bradykinin receptor [2] = biological target: T1, B2 bradykinin receptor (Homo sapiens, UniProt P30411); assay: Inhibition of specific binding of [3H]BK at 1 nM to human bradykinin receptor B2 expressed in CHO cells by 50%.; type: cell-based
T1 sequence (P30411 whole entry): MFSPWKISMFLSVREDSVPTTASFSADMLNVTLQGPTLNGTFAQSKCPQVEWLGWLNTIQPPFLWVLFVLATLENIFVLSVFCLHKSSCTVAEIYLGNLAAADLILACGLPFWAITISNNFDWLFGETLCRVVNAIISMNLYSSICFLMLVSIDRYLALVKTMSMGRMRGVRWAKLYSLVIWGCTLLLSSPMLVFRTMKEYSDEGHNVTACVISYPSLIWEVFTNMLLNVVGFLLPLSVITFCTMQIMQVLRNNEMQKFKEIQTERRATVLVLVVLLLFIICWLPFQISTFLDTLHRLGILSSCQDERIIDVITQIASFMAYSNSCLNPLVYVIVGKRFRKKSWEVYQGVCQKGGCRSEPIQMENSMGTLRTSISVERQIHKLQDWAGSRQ
In short: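 Intact CHO (dhfr−) cells stably expressing human B2, seeded 3.0 × 10⁴/well for 1 day. Incubated with [3H]BK and compound 2 h at 4 °C in HEPES/N-methyl-D-glucamine buffer pH 7.2 with enalaprilat, bacitracin and 0.1% BSA. Cells lysed in SDS/NaOH and counted; nonspecific binding with 1 μM BK. Three experiments.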

B2 bradykinin receptor [3] = biological target: T2, B2 bradykinin receptor (Cavia porcellus, UniProt O70526); assay: Inhibition of specific binding of [3H]BK at 0.06 nM to bradykinin receptor B2 in guinea pig ileum membrane preparations by 50%.; type: cell membranes
T2 sequence (O70526 whole entry): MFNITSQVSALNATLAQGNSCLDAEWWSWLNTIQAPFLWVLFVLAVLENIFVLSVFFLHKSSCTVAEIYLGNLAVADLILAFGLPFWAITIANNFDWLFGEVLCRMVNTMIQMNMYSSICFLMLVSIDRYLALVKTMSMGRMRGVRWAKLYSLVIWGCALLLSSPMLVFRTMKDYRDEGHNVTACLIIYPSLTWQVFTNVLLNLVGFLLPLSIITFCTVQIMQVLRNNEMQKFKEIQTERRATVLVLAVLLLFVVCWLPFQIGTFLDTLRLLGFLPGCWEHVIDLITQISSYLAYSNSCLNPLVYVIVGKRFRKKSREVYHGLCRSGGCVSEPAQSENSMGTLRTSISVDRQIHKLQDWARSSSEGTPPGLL
In short: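 Ileum membranes from male Hartley guinea pigs, 0.2 mg protein/mL, in TES pH 6.8 containing phenanthroline, bacitracin, DTT, captopril and 0.1% BSA. Incubated with [3H]BK and compound at room temperature for 60 min. GF/B filtration, scintillation counting; nonspecific binding with 1 μM BK. Three experiments.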

CHO [4] = assay: Relative agonistic activity in IP formation compared to BK (10 nM) IPs in CHO cells expressing the cloned human B2 receptor at 1 uM concentration; type: functional, Cricetulus griseus
In short: (§2)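 Human B2-CHO cells labeled 24 h with [3H]inositol (1 μCi/mL). Preincubated in PBS/0.2% BSA with 10 mM LiCl for 30 min at 37 °C, then compound for 30 min at 37 °C. Stopped with 5% TCA. IP1–IP3 separated on AG 1-X8 and counted. Basal counts subtracted; response expressed relative to 10 nM BK.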

CHO [5] = assay: Relative agonistic activity in IP formation compared to BK (10 nM) IPs in CHO cells expressing the cloned human B2 receptor at 10 uM concentration; type: functional, Cricetulus griseus; in short: as §2
Cavia porcellus [6] = assay: In vivo functional antagonistic activity in inhibiting BK (5 ug/kg, i.v.) induced bronchoconstriction in guinea pigs by 100 ug/kg iv administration; in short: as §1

`Cc1cc(N(C)C)c2cccc(OCc3c(Cl)ccc(N(C)C(=O)CNC(=O)/C=C/c4ccc(C(=O)N(C)C)cc4)c3Cl)c2n1.Cl.Cl` showed an Inhibition (Cavia porcellus [1]) of 73.4%.
Compound `CNC(=O)c1ccc(/C=C/C(=O)NCC(=O)N(C)c2ccc(Cl)c(COc3cccc4c(N5CCCC5)cc(C)nc34)c2Cl)cc1` has an IC50 (B2 bradykinin receptor [2]) of 87 nM and an IC50 (B2 bradykinin receptor [3]) of 2300 nM.
`CNC(=O)c1ccc(/C=C/C(=O)NCC(=O)N(C)c2ccc(Cl)c(COc3cccc4c(NCCOC)cc(C)nc34)c2Cl)cc1` gave an IC50 (B2 bradykinin receptor [2]) of 41 nM and an IC50 (B2 bradykinin receptor [3]) of 49 nM.
`CNC(=O)c1ccc(/C=C/C(=O)NCC(=O)N(C)c2ccc(Cl)c(COc3cccc4c(N5CCN(C)CC5)cc(C)nc34)c2Cl)cc1` gave an IC50 (B2 bradykinin receptor [2]) of 98 nM and an IC50 (B2 bradykinin receptor [3]) of 1500 nM.
`CNC(=O)c1ccc(/C=C/C(=O)NCC(=O)N(C)c2ccc(Cl)c(COc3cccc4c(N5CCCCC5)cc(C)nc34)c2Cl)cc1.Cl.Cl.Cl.Cl` gave an IC50 (B2 bradykinin receptor [2]) of 1.1 nM, a Relative agonistic activity (CHO [4]) of 4.4% and a Relative agonistic activity (CHO [5]) of 4.2%. The IC50 (B2 bradykinin receptor [3]) was 68 nM.
In the case of `CNC(=O)c1ccc(/C=C/C(=O)NCC(=O)N(C)c2ccc(Cl)c(COc3cccc4c(N(CCOC)CCOC)cc(C)nc34)c2Cl)cc1`, the IC50 (B2 bradykinin receptor [2]) is reported as 19 nM and the IC50 (B2 bradykinin receptor [3]) is reported as 560 nM.
`CNC(=O)c1ccc(/C=C/C(=O)NCC(=O)N(C)c2ccc(Cl)c(COc3cccc4c(N5CCCCCC5)cc(C)nc34)c2Cl)cc1` was tested, and the IC50 (B2 bradykinin receptor [2]) was 37 nM and the IC50 (B2 bradykinin receptor [3]) was 840 nM.
For `Cc1cc(N2CCOCC2)c2cccc(OCc3c(Cl)ccc(N(C)C(=O)CNC(=O)/C=C/c4ccc(N5CCCC5=O)cc4)c3Cl)c2n1.Cl.Cl.Cl.Cl`, the IC50 (B2 bradykinin receptor [2]) was 1.8 nM, the Relative agonistic activity (CHO [4]) was 6% and the Relative agonistic activity (CHO [5]) was 9.2%. It also gave an IC50 (B2 bradykinin receptor [3]) of 13 nM.
In the case of `Cc1cc(N2CCCCC2)c2cccc(OCc3c(Cl)ccc(N(C)C(=O)CNC(=O)/C=C/c4ccc(C(=O)N(C)C)cc4)c3Cl)c2n1.Cl.Cl.Cl.Cl`, the IC50 (B2 bradykinin receptor [2]) is reported as 0.76 nM, the Relative agonistic activity (CHO [4]) is reported as 17.2% and the Relative agonistic activity (CHO [5]) is reported as 21.8%. It also gave an IC50 (B2 bradykinin receptor [3]) of 30 nM.
`Cc1cc(N(C)C)c2cccc(OCc3c(Cl)ccc(N(C)C(=O)CNC(=O)/C=C/c4ccc(C(=O)N(C)C)nc4)c3Cl)c2n1.Cl.Cl.Cl.Cl` gave an IC50 (B2 bradykinin receptor [2]) of 4 nM, an IC50 (B2 bradykinin receptor [3]) of 8.1 nM and an Inhibition (Cavia porcellus [1]) of 89.7%.
In the case of `Cc1cc(N2CCCCC2)c2cccc(OCc3c(Cl)ccc(N(C)C(=O)CNC(=O)/C=C/c4ccc(N5CCCC5=O)cc4)c3Cl)c2n1.Cl.Cl.Cl.Cl`, the IC50 (B2 bradykinin receptor [2]) is reported as 1.2 nM, the Relative agonistic activity (CHO [4]) is reported as 14.8% and the Relative agonistic activity (CHO [5]) is reported as 18.7%. The IC50 (B2 bradykinin receptor [3]) was 28 nM.
`CC(=O)Nc1ccc(/C=C/C(=O)NCC(=O)N(C)c2ccc(Cl)c(COc3cccc4c(N(C)C)cc(C)nc34)c2Cl)cc1C.Cl.Cl.Cl.Cl` gave an IC50 (B2 bradykinin receptor [2]) of 4.8 nM, an IC50 (B2 bradykinin receptor [3]) of 21 nM and an Inhibition (Cavia porcellus [6]) of 94.7%.
`Cc1cc(N2CCOCC2)c2cccc(OCc3c(Cl)ccc(N(C)C(=O)CNC(=O)/C=C/c4ccc(C(=O)N(C)C)cc4)c3Cl)c2n1` was tested, and the IC50 (B2 bradykinin receptor [2]) was 0.88 nM and the IC50 (B2 bradykinin receptor [3]) was 43 nM.
`CNC(=O)c1ccc(/C=C/C(=O)NCC(=O)N(C)c2ccc(Cl)c(COc3cccc4c(N5CCOCC5)cc(C)nc34)c2Cl)cc1.Cl.Cl.Cl.Cl` showed an IC50 (B2 bradykinin receptor [2]) of 2.7 nM, a Relative agonistic activity (CHO [4]) of 0.9% and a Relative agonistic activity (CHO [5]) of -1.9%. For the same compound, the IC50 (B2 bradykinin receptor [3]) was 12 nM.
For `CNC(=O)c1ccc(/C=C/C(=O)NCC(=O)N(C)c2ccc(Cl)c(COc3cccc4c(N(C)C)cc(C)nc34)c2Cl)cc1OC.Cl.Cl.Cl.Cl`, the IC50 (B2 bradykinin receptor [2]) was 2 nM, the IC50 (B2 bradykinin receptor [3]) was 5.6 nM and the Inhibition (Cavia porcellus [1]) was 88.7%.
Compound `CC(=O)Nc1ccc(/C=C/C(=O)NCC(=O)N(C)c2ccc(Cl)c(COc3cccc4c(N5CCOCC5)cc(C)nc34)c2Cl)cn1` has an IC50 (B2 bradykinin receptor [2]) of 1.8 nM, an IC50 (B2 bradykinin receptor [3]) of 65 nM and an Inhibition (Cavia porcellus [6]) of 47.8%.
`Cc1cc(N2CCCCC2)c2cccc(OCc3c(Cl)ccc(N(C)C(=O)CNC(=O)/C=C/c4ccc(C(=O)Nc5ccncc5)cc4)c3Cl)c2n1.Cl` showed an IC50 (B2 bradykinin receptor [2]) of 0.52 nM, a Relative agonistic activity (CHO [4]) of 5.7% and a Relative agonistic activity (CHO [5]) of 12.7%. For the same compound, the IC50 (B2 bradykinin receptor [3]) was 240 nM.
Work on `Cc1cc(N(C)C)c2cccc(OCc3c(Cl)ccc(N(C)C(=O)CNC(=O)/C=C/c4ccc(C(=O)NCc5ccccn5)cc4)c3Cl)c2n1.Cl` yielded an IC50 (B2 bradykinin receptor [2]) of 5.9 nM, an IC50 (B2 bradykinin receptor [3]) of 28 nM and an Inhibition (Cavia porcellus [6]) of 97.3%.
Compound `Cc1cc(N2CCCCC2)c2cccc(OCc3c(Cl)ccc(N(C)C(=O)CNC(=O)/C=C/c4ccc(NC(=O)c5ccncc5)cc4)c3Cl)c2n1.Cl` has an IC50 (B2 bradykinin receptor [2]) of 1.6 nM, a Relative agonistic activity (CHO [4]) of 5.6% and a Relative agonistic activity (CHO [5]) of 5.3%. The IC50 (B2 bradykinin receptor [3]) was 75 nM.
`CNC(=O)c1ccc(/C=C/C(=O)NCC(=O)N(C)c2ccc(Cl)c(COc3cccc4c(NCCN(C)C)cc(C)nc34)c2Cl)cc1` gave an IC50 (B2 bradykinin receptor [2]) of 2500 nM and an IC50 (B2 bradykinin receptor [3]) of 2300 nM.
`Cc1cc(N(C)C)c2cccc(OCc3c(Cl)ccc(N(C)C(=O)CNC(=O)/C=C/c4ccc(NC(=O)c5ccncc5)cc4)c3Cl)c2n1.Cl` showed an IC50 (B2 bradykinin receptor [2]) of 0.47 nM, an IC50 (B2 bradykinin receptor [3]) of 6.9 nM and an Inhibition (Cavia porcellus [1]) of 59%.
For `CNC(=O)c1ccc(/C=C/C(=O)NCC(=O)N(C)c2ccc(Cl)c(COc3cccc4c(N5CCOCC5)cc(C)nc34)c2Cl)cn1.Cl`, the IC50 (B2 bradykinin receptor [2]) was 1.1 nM, the IC50 (B2 bradykinin receptor [3]) was 85 nM and the Inhibition (Cavia porcellus [6]) was 72.3%.
In the case of `Cc1cc(N(C)C)c2cccc(OCc3c(Cl)ccc(N(C)C(=O)CNC(=O)Nc4cccc(C(=O)Nc5ccncc5)c4)c3Cl)c2n1.Cl`, the IC50 (B2 bradykinin receptor [2]) is reported as 2.2 nM, the IC50 (B2 bradykinin receptor [3]) is reported as 12 nM and the Inhibition (Cavia porcellus [6]) is reported as 97.7%.
For `CNC(=O)c1ccc(/C=C/C(=O)NCC(=O)N(C)c2ccc(Cl)c(COc3cccc4c(N(C)C)cc(C)nc34)c2Cl)cn1.Cl`, the IC50 (B2 bradykinin receptor [2]) was 1.6 nM, the IC50 (B2 bradykinin receptor [3]) was 1.2 nM and the Inhibition (Cavia porcellus [1]) was 85.5%.
Compound `Cc1cc(N(C)C)c2cccc(OCc3c(Cl)ccc(N(C)C(=O)CNC(=O)/C=C/c4ccc(C(=O)Nc5ccncc5)cc4)c3Cl)c2n1.Cl` has an IC50 (B2 bradykinin receptor [2]) of 0.7 nM, an IC50 (B2 bradykinin receptor [3]) of 5.1 nM and an Inhibition (Cavia porcellus [1]) of 86.3%.
With `Cc1cc(N2CCOCC2)c2cccc(OCc3c(Cl)ccc(N(C)C(=O)CNC(=O)/C=C/c4ccc(NC(=O)c5ccncc5)cc4)c3Cl)c2n1.Cl` the IC50 (B2 bradykinin receptor [2]) was 1 nM, the Relative agonistic activity (CHO [4]) was -0.1% and the Relative agonistic activity (CHO [5]) was 0.9%. It also gave an IC50 (B2 bradykinin receptor [3]) of 29 nM.
For `Cc1cc(N2CCOCC2)c2cccc(OCc3c(Cl)ccc(N(C)C(=O)CNC(=O)/C=C/c4ccc(C(=O)Nc5ccncc5)cc4)c3Cl)c2n1.Cl`, the IC50 (B2 bradykinin receptor [2]) was 0.64 nM, the IC50 (B2 bradykinin receptor [3]) was 37 nM and the Inhibition (Cavia porcellus [6]) was 91.8%. The Inhibition (Cavia porcellus [1]) was 46.2%.
Work on `Cc1cc(N2CCCCC2)c2cccc(OCc3c(Cl)ccc(N(C)C(=O)CNC(=O)/C=C/c4ccc(C(=O)NCc5ccccn5)cc4)c3Cl)c2n1.Cl` yielded an IC50 (B2 bradykinin receptor [2]) of 2.5 nM, an IC50 (B2 bradykinin receptor [3]) of 40 nM and an Inhibition (Cavia porcellus [6]) of 72.6%.
For `CC(=O)Nc1ccc(/C=C/C(=O)NCC(=O)N(C)c2ccc(Cl)c(COc3cccc4c(N(C)C)cc(C)nc34)c2Cl)cn1.Cl`, the IC50 (B2 bradykinin receptor [2]) was 4.2 nM, the IC50 (B2 bradykinin receptor [3]) was 6.3 nM and the Inhibition (Cavia porcellus [1]) was 89.4%.
